Cneo AK release – causes C. neoformans cell lysis. adenylate kinase release luminescence, 4 h; normalised: neutral wells 0, clomiphene wells 100. lysis activity, % at 15 µM. actives 0.2% (n = 360,000). AID 651654;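 active means mean lysis activity across replicates of at least 80%, whatever share of replicates individually reach that level; inactive means mean lysis activity below 80%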
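Material – Cryptococcus neoformans yeast cells · Quantity – 5 × 10^6 yeast cells/mL · Buffer or medium – YPD medium · Compound – single dose · Timing – 4 h static compound exposure, 37 °C, read 1 h post-reagent · Signal – adenylate kinase release luminescence · Read-out basis – lysis from increased AK signal · Benchmarks – Clomiphene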
Mot1-301 SUMO – blocks SUMOylation pathway, rescuing yeast Mot1-301 growth; AID 2716; S. cerevisiae Mot1-301 growth rescue, ATP luminescence, 38.5C; percent above DMSO median, 100 means doubled; actives 1% (n = 320,000); growth rescue, % at 18.8 µM;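 active means every valid replicate shows activation above 250% relative to neutral control wells; inactive means the rest, any valid replicate at or below 250%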
Statin myotox sup – suppression of simvastatin myotoxicity; C2C12 myotubes + simvastatin, ATP luminescence, 48 h; scaled: DMSO 0, geranylgeraniol control 100; rescue of ATP level, % at 7.49 µM; actives 0.78% (n = 330,000); AID 602340;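 active means mean ATP rescue above about 67%, or every replicate alone reaching that limit, limit read from the data, passing the limit was not always enough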;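 further: myotubes were challenged with 10 µM simvastatin during compound exposure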
A number is an active result; - = inactive; . = no result given. In the library only some 1.5% were active in any assay of this set; here they are far more common.

SMILES	Cneo AK release	Mot1-301 SUMO	Statin myotox sup
COc1ccc(NC(=O)Nc2ccc3c(c2)C(=O)N([C@H](C)CO)C[C@@H](C)[C@@H](CN(C)C(=O)C2CCCCC2)OCCCC[C@H](C)O3)cc1	-	.	-
Cc1ccc(C(=O)NCC2(c3ccccc3)CCCC2)cc1	-	-	121
Cc1ccc(NS(=O)(=O)c2ccc(OCC(=O)N3CCOCC3)cc2)cc1	-	-	-
CCC(C)(NC(=O)CNC(C)=O)C(=O)NC1CCCCC1 (centres undefined)	-	-	112
Nc1nc(-c2cccnc2)nn1C(=O)CCc1ccccc1	-	-	-
CNC[C@H]1Oc2c(NC(=O)Nc3ccc(C(F)(F)F)cc3)cccc2C(=O)N([C@@H](C)CO)C[C@H]1C	-	.	-
Nc1ccc(N2CCCCCC2)cc1	.	-	.
O=C(Nc1ccc(S(=O)(=O)N2CCC(C(=O)NC3CCCCC3)CC2)cc1)c1ccco1	-	-	179.3
O=C(c1cccc(F)c1)N1C[C@@H]2[C@H](c3ccccc31)[C@@H](CO)N2C(=O)C1CC1	-	.	-
C[C@H](CO)N1C[C@H](C)[C@@H](CN(C)Cc2cncnc2)Oc2cc(C#C[C@@H](C)O)ccc2S1(=O)=O	-	.	-
C[C@H]1CCCCO[C@H](CN(C)C(=O)c2ccncc2)[C@@H](C)CN([C@@H](C)CO)C(=O)c2cc(NC(=O)Cc3ccccc3)ccc2O1	113	.	-
CC(C)C[C@H](NC(=O)c1[nH]cnc1C(=O)Nc1ccc(CNC(=O)OC(C)(C)C)cc1)C(=O)OC(C)(C)C	-	-	-
Cc1ccc(S(=O)(=O)N(C)C[C@H]2Oc3ccc(NS(=O)(=O)c4cn(C)cn4)cc3C(=O)N([C@@H](C)CO)C[C@H]2C)cc1	.	.	-
Cc1ccc(-c2[nH][nH]c(=O)c(=O)c2N=Nc2ccccc2)cc1	-	-	211
CCOC(=O)N1CCN(c2c(F)cc3[nH]c(=S)[nH]c3c2Br)CC1	.	-	.
O=C1CC(/C=C/c2ccccc2)=Nc2ccccc2N1	-	-	-
CCOc1ccccc1NC(=O)c1ccccc1N(C)S(C)(=O)=O	-	-	151
Cc1ccc(S(=O)(=O)Nc2ccc3c(c2)CC(=O)N([C@H](C)CO)C[C@H](C)[C@@H](CN(C)Cc2ccncc2)O3)cc1	-	.	-
Cc1cc(C)n(C(=O)c2ccc(C)c(S(=O)(=O)N3CCCC3)c2)n1	-	-	95
COc1ccc(C(=O)c2c(N)sc3c2CCN(C(=O)OC(C)(C)C)C3)cc1	-	-	.
Cn1cc(/C=C2/SC(=O)N(c3ccccc3)C2=O)c2ccccc21	-	-	.
COCC(=O)N(C)C[C@@H]1Oc2ncc(C#CC(C)(C)O)cc2C(=O)N([C@H](C)CO)C[C@H]1C	-	.	-
COc1cccc(S(=O)(=O)N[C@@H]2CC[C@H](CCn3cc(-c4ccccc4OC)nn3)O[C@H]2CO)c1	-	.	-
Nc1ccc(Oc2cccc(Oc3ccc(N)cc3)c2)cc1	.	-	.
COc1ccc(NC(=O)Nc2ccc3c(c2)C(=O)N([C@H](C)CO)C[C@H](C)[C@H](CN(C)C(=O)C2CCCCC2)OCCCC[C@H](C)O3)cc1	-	.	70.8
SMILES	Cneo AK release	Mot1-301 SUMO	Statin myotox sup
C[C@H](O)C#Cc1ccc2c(c1)O[C@H](CN(C)C(=O)C1CCCCC1)[C@H](C)CN([C@H](C)CO)S2(=O)=O	-	.	-
C[C@@H]1CN([C@H](C)CO)C(=O)c2cccc(NC(=O)c3nc4ccccc4s3)c2O[C@H]1CN(C)Cc1ccncc1	-	.	-
COCC(=O)N(C)C[C@H]1Oc2ncc(C#C[C@@H](C)O)cc2C(=O)N([C@@H](C)CO)C[C@H]1C	-	.	-
CN(C)CC(=O)Nc1ccc2c(c1)[C@@H]1C[C@H](CC(=O)N3CCc4ccccc4C3)O[C@@H](CO)[C@@H]1O2	-	.	-
C[C@@H]1CN([C@@H](C)CO)C(=O)c2cc(NC(=O)NC3CCCCC3)ccc2O[C@@H](C)CCCCO[C@H]1CN(C)C(=O)c1ccccc1	-	.	85
COc1ccc(NC(=O)Nc2ccc3c(c2)C(=O)N([C@H](C)CO)C[C@@H](C)[C@@H](CN(C)C(=O)CCC(F)(F)F)OCCCC[C@H](C)O3)cc1	94.6	.	.
C/C=C/c1cnc2c(c1)C(=O)N([C@H](C)CO)C[C@@H](C)[C@H](CN(C)C(=O)C1CC1)O2	.	.	-
CCCC#Cc1cnc2c(c1)C(=O)N([C@H](C)CO)C[C@@H](C)[C@@H](CN(C)C(=O)Nc1cccc(F)c1)O2	-	.	-
CC(=O)C1=C(C)NC(SCc2cccc([N+](=O)[O-])c2)=C(C#N)C1c1ccco1 (centres undefined)	-	-	143
